Test results taken from ChEMBL document CHEMBL1121573, “2-(Aminomethyl)phenols, a new class of saluretic agents. 1. Effects of nuclear substitution” (J Med Chem, 1980).

Columns and labels:
Rattus norvegicus [1] = species: Rattus norvegicus; test: Time taken for the decrease in arterial pressure was measured; assay type: functional, Artery
Canis familiaris [2] = test: Oral diuretic activity was evaluated by measuring Cl- excretion in dog at 5 mg/kg after […] ( 0 - 6 hr); assay type: ADME, organism-based, Canis lupus familiaris, Urine; parameters: dose 5 mg/kg, route intraperitoneal; conditions: in vivo
Rattus norvegicus [3] = test: Compound administered orally at a dose of 1 mg/kg was evaluated for salidiuretic activity measured as sodium ion excretion in Rat; conditions: in vivo, po
Rattus norvegicus [4] = test: Oral diuretic activity was evaluated by measuring Na+ excretion in Rat at 3 mg/kg […] ( 0 - 5 hr); assay type: ADME, organism-based, Urine; parameters: dose 3 mg/kg
How it was run: (§1)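 Female Charles-River rats (150–170 g) were kept overnight on a sugar diet with water ad libitum. Compound was dissolved in DMF, then diluted with water containing Tween 80 (3 drops/100 mL) to a final 4% DMF, and given po in 5.0 mL. Rats were housed three per metabolism cage. Urine from 0–5 h was analysed for Na+, K+ and Cl−, with concurrent placebo controls. Values are mequiv × 100 per cage, geometric mean of three cages per dose.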

Canis familiaris [5] = test: Oral diuretic activity was evaluated by measuring K+ excretion in dog at 1 mg/kg after […] ( 0 - 6 hr); assay type: ADME, organism-based, Canis lupus familiaris, Urine; parameters: dose 1 mg/kg; conditions: in vivo
How it was run: (§2)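 Spontaneous urine was pooled with bladder urine collected by catheterization at 6 h. Volume was measured and Na+, K+ and Cl− were determined by standard methods. Values are geometric means.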

Rattus norvegicus [6] = test: Oral diuretic activity was evaluated by measuring Na+ excretion in Rat at 9 mg/kg […] ( 0 - 5 hr); assay type: ADME, organism-based, Urine; parameters: dose 9 mg/kg; how it was run: as §1
Rattus norvegicus [7] = test: Oral diuretic activity was evaluated by measuring K+ excretion in Rat at 81 mg/kg […] ( 0 - 5 hr); assay type: ADME, organism-based, Urine; parameters: dose 81 mg/kg
How it was run: (§3)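 Female Charles-River rats (150–170 g) were kept overnight on a sugar diet with water ad libitum. Test substance was dissolved in DMF and diluted with water containing Tween 80 to a final 4% DMF vehicle, then given po in 5.0 mL. Rats were housed three per metabolism cage, and 0–5 h urine was assayed for Na⁺, K⁺ and Cl⁻ alongside concurrent placebo groups. Values are mequiv × 100 per cage, geometric means of three cages per dose.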

[8] = Compound administered orally at a dose of 5 mg/kg was evaluated for salidiuretic activity measured as sodium ion excretion in Rat; assay type: organism-based; parameters: dose 5 mg/kg; conditions: Urine
How it was run: (§4)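 Female Charles-River rats (150–170 g), overnight on sugar diet with water ad libitum. Compound dissolved in DMF, diluted with water containing Tween 80 (final 4% DMF), given po in 5.0 mL; concurrent vehicle placebo. Three rats per metabolism cage; 0–5 h urine analysed for Na+, K+, Cl-. Values: mequiv × 100 per cage, geometric means of three cages per dose; scored 0–6 by Na+.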

Rattus norvegicus [9] = test: Oral diuretic activity was evaluated by measuring Cl- excretion in Rat at 3 mg/kg after […] ( 0 - 5 hr); assay type: ADME, organism-based, Urine; parameters: dose 3 mg/kg, route intraperitoneal; conditions: in vivo
Rattus norvegicus [10] = test: Oral diuretic activity was evaluated by measuring Na+ excretion in Rat at 27 mg/kg […] ( 0 - 5 hr); assay type: ADME, organism-based, Urine; parameters: dose 27 mg/kg; how it was run: as §1
Rattus norvegicus [11] = test: Oral diuretic activity was evaluated by measuring K+ excretion in Rat at 3 mg/kg […] ( 0 - 5 hr); assay type: ADME, organism-based, Urine; parameters: dose 3 mg/kg; how it was run: as §3
Canis familiaris [12] = test: Oral diuretic activity was evaluated by measuring Na+ excretion in dog at 5 mg/kg after […] ( 0 - 6 hr); assay type: ADME, organism-based, Canis lupus familiaris, Urine; parameters: dose 5 mg/kg; conditions: in vivo
How it was run: (§5)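 Dogs; spontaneous urine was pooled with bladder urine drained by catheter at the end of 6 h. Urine volume was measured, and aliquots were assayed for Na+, K+ and Cl− by standard methods. Values are geometric means, expressed as mequiv over 0–6 h.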

Rattus norvegicus [13] = test: Oral diuretic activity was evaluated by measuring K+ excretion in Rat at 9 mg/kg after […] ( 0 - 5 hr); assay type: ADME, organism-based, Urine; parameters: dose 9 mg/kg; conditions: in vivo; how it was run: as §3
Canis familiaris [14] = test: Oral diuretic activity was evaluated by measuring Cl- excretion in dog at 2 mg/kg after […] ( 0 - 6 hr); assay type: ADME, organism-based, Canis lupus familiaris, Urine; parameters: dose 2 mg/kg, route intraperitoneal; conditions: in vivo
Rattus norvegicus [15] = test: Maximum fall in mean arterial blood pressure was measured in SH rats when compound was administered at 20 mg/kg perorally; assay type: functional; conditions: route oral
Rattus norvegicus [16] = test: Evaluated for salidiuretic activity measured as sodium ion excretion in Rat, administered orally at a dose of 50 mg/kg; assay type: functional, Urine; parameters: unit not given beside the values; conditions: route oral; how it was run: as §4
Canis familiaris [17] = test: Oral diuretic activity was evaluated by measuring K+ excretion in dog at 5 mg/kg after ip administration ( 0 - 6 hr); assay type: ADME, organism-based, Canis lupus familiaris, Urine; parameters: dose 5 mg/kg, route intraperitoneal; conditions: in vivo; how it was run: as §2
[18] = Evaluated for salidiuretic activity measured as sodium ion excretion in Rat, administered orally at a dose of 16.5 mg/kg; assay type: organism-based; parameters: dose 16.5 mg/kg; conditions: Urine; how it was run: as §4
Canis familiaris [19] = test: Compound administered intravenously at a dose of 5 mg/kg was evaluated for salidiuretic activity measured as sodium ion excretion in Dog; assay type: ADME, organism-based, Canis lupus familiaris, Urine; parameters: dose 5 mg/kg, route intravenous; conditions: in vivo, iv
How it was run: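 Conditioned female mongrel dogs, postabsorptive, water-loaded (500 mL po) 1 h before sodium pentobarbital anesthesia (30 mg/kg iv). Bladder catheter; creatinine 4 g sc; phosphate–mannitol buffer pH 7.4 infused (3.0 mL/min) throughout. […] Urine Na+ measured; response scored 0–6.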

Canis familiaris [20] = test: Oral diuretic activity was evaluated by measuring K+ excretion in dog at 2 mg/kg after ip administration ( 0 - 6 hr); assay type: ADME, organism-based, Canis lupus familiaris, Urine; parameters: route intraperitoneal, dose 2 mg/kg; conditions: in vivo; how it was run: as §2
Rattus norvegicus [21] = test: Maximum fall in mean arterial blood pressure was measured in SH rats when compound was administered at 40 mg/kg perorally; assay type: functional; conditions: route oral
Rattus norvegicus [22] = test: Oral diuretic activity was evaluated by measuring Cl- excretion in Rat at 9 mg/kg […] ( 0 - 5 hr); assay type: ADME, organism-based, Urine; parameters: dose 9 mg/kg; conditions: in vivo; how it was run: as §3
Rattus norvegicus [23] = test: Oral diuretic activity was evaluated by measuring Cl- excretion in Rat at 27 mg/kg after […] ( 0 - 5 hr); assay type: ADME, organism-based, Urine; parameters: dose 27 mg/kg, route intraperitoneal; conditions: in vivo
Canis familiaris [24] = test: Oral diuretic activity was evaluated by measuring Cl- excretion in dog at 1 mg/kg after […] ( 0 - 6 hr); assay type: ADME, organism-based, Canis lupus familiaris, Urine; parameters: dose 1 mg/kg, route intraperitoneal; conditions: in vivo
Canis familiaris [25] = test: Oral diuretic activity was evaluated by measuring Na+ excretion in dog at 1 mg/kg after ip administration ( 0 - 6 hr); assay type: ADME, organism-based, Canis lupus familiaris, Urine; parameters: dose 1 mg/kg, route intraperitoneal; conditions: in vivo; how it was run: as §2
Rattus norvegicus [26] = test: Oral diuretic activity was evaluated by measuring Cl- excretion in Rat at 81 mg/kg after po administration ( 0 - 5 hr); conditions: in vivo
Rattus norvegicus [27] = test: Oral diuretic activity was evaluated by measuring K+ excretion in Rat at 27 mg/kg after po administration ( 0 - 5 hr); conditions: in vivo
Canis familiaris [28] = test: Oral diuretic activity was evaluated by measuring Na+ excretion in dog at 2 mg/kg after […] ( 0 - 6 hr); assay type: ADME, organism-based, Canis lupus familiaris, Urine; parameters: dose 2 mg/kg; conditions: in vivo; how it was run: as §5

## CC(C)(C)c1cc(Cl)c(O)c(CN)c1.Cl
Rattus norvegicus [1]
  Duration: 24 h
Canis familiaris [2]
  Diuretic activity: 54.25
Rattus norvegicus [3]
  Diuretic activity: 2.1
Rattus norvegicus [4]
  Diuretic activity: 1.75
Canis familiaris [5]
  Diuretic activity: 6.5
Rattus norvegicus [6]
  Diuretic activity: 2.68
Rattus norvegicus [7]
  Diuretic activity: 0.9
[8]
  Diuretic activity: 3.6
Rattus norvegicus [9]
  Diuretic activity: 2.4
Rattus norvegicus [10]
  Diuretic activity: 3.16
Rattus norvegicus [11]
  Diuretic activity: 0.52
Canis familiaris [12]
  Diuretic activity: 43.13
Rattus norvegicus [13]
  Diuretic activity: 0.71
Canis familiaris [14]
  Diuretic activity: 51.63
Rattus norvegicus [15]
  MAP: 9 mmHg
Rattus norvegicus [16]
  Diuretic activity: 3.9
Canis familiaris [17]
  Diuretic activity: 10.38
[18]
  Diuretic activity: 4.2
Canis familiaris [19]
  Diuretic activity: > 900
Canis familiaris [20]
  Diuretic activity: 9.13
Rattus norvegicus [21]
  MAP: 35 mmHg
Rattus norvegicus [22]
  Diuretic activity: 3.7
Rattus norvegicus [23]
  Diuretic activity: 4.31
Canis familiaris [24]
  Diuretic activity: 38.25
Canis familiaris [25]
  Diuretic activity: 28.38
Rattus norvegicus [26]
  Diuretic activity: 4.87
Rattus norvegicus [27]
  Diuretic activity: 0.94
Canis familiaris [28]
  Diuretic activity: 40.38
